ChEMBL document CHEMBL1129299, “Synthesis and antitumor evaluation of a highly potent cytotoxic DNA cross-linking polyamine analogue, 1,12-diaziridinyl-4,9-diazadodecane” (1996)

Legend:
Mus musculus [1] = assay: In vivo antitumor studies were carried out on mice bearing L1210 murine leukemia cells, by administering intravenously the compound dose of 2.7 mg/kg on days 1,5 and 9.; type: functional; settings: route intravenous
In short: (§1)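 Female CD2F1 mice (12-week-old, five per group) given 1 × 10^5 L1210 ascites cells ip on day 0; cells were first passaged ip in DBA/2 mice. From day 1, freshly made drug in 25 mM sodium phosphate pH 7.4 was given iv by tail vein at 0.01 mL/g. Mean survival days were compared with untreated mice by ANOVA and Newman-Keuls.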

Mus musculus [2] = assay: In vivo antitumor studies were carried out on mice bearing L1210 murine leukemia cells, by administering intravenously the compound dose of 4.0 mg/kg on days 1,5 and 9.; type: functional; settings: route intravenous; in short: as §1
Mus musculus [3] = assay: In vivo antitumor studies were carried out on mice bearing L1210 murine leukemia cells, by administering intravenously the compound dose of 2.7 mg/kg on days 1,8; type: functional; settings: route intravenous; in short: as §1
Mus musculus [4] = assay: Percent increase in life span was calculated by administering intravenously the compound dose of 1.8 mg/kg on days 1,2; type: functional; settings: route intravenous
In short: (§2)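 CD2F1 female mice bore ip L1210 (1 × 10^5 cells/mouse, day 0). Tail-vein iv dosing in 25 mM phosphate buffer pH 7.4 began on day 1. Percent increase in life span was calculated as (T − C)/C × 100, with T and C the median days of death for the treated and untreated groups.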

Mus musculus [5] = assay: Net log cell kill is an estimate of the number of cells that are killed by the compound was calculated at dose of 4.0 mg/kg on days 1,8; type: functional
In short: (§3)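 Net log cell kill in female CD2F1 mice given ip L1210 (1 × 10^5 cells, day 0) and iv tail-vein drug from day 1. It was calculated from treated-minus-control median day of death, less treatment duration, relative to tumor doubling time. Doubling time came from median days of death in titration groups of 10 mice implanted with 1 × 10^4 to 1 × 10^6 cells.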

Mus musculus [6] = assay: In vivo antitumor studies were carried out on mice bearing L1210 murine leukemia cells, by administering intravenously the compound dose of 4.0 mg/kg on days 1,2; type: functional; settings: route intravenous; in short: as §1
Mus musculus [7] = assay: Percent increase in life span was calculated by administering intravenously the compound dose of 1.8 mg/kg on days 1,8; type: functional; settings: route intravenous; in short: as §2
Mus musculus [8] = assay: Percent increase in life span was calculated by administering intravenously the compound dose of 4.0 mg/kg on days 1,8; type: functional; settings: route intravenous; in short: as §2
Mus musculus [9] = assay: Net log cell kill is an estimate of the number of cells that are killed by the compound was calculated at dose of 2.7 mg/kg on days 1,5,9; type: functional; in short: as §3
Mus musculus [10] = assay: Net log cell kill is an estimate of the number of cells that are killed by the compound was calculated at dose of 1.8 mg/kg on days 1,2; type: functional; in short: as §3
Mus musculus [11] = assay: Percent increase in life span was calculated by administering intravenously the compound dose of 4.0 mg/kg on days 1; type: functional; settings: route intravenous; in short: as §2
Mus musculus [12] = assay: Net log cell kill is an estimate of the number of cells that are killed by the compound was calculated at dose of 2.7 mg/kg on days 1,8; type: functional; in short: as §3
Mus musculus [13] = assay: Net log cell kill is an estimate of the number of cells that are killed by the compound was calculated at dose of 4.0 mg/kg on days 1; type: functional; in short: as §3
Mus musculus [14] = assay: Percent increase in life span was calculated by administering intravenously the compound dose of 2.7 mg/kg on days 1,5 and 9.; type: functional; settings: route intravenous; in short: as §2
Mus musculus [15] = assay: In vivo antitumor studies were carried out on mice bearing L1210 murine leukemia cells, by administering intravenously the compound dose of 4.0 mg/kg on days 1,8; type: functional; settings: route intravenous; in short: as §1
Mus musculus [16] = assay: In vivo antitumor studies were carried out on mice bearing L1210 murine leukemia cells, by administering intravenously the compound dose of 2.7 mg/kg on days 1; type: functional; settings: route intravenous; in short: as §1
Mus musculus [17] = assay: In vivo antitumor studies were carried out on mice bearing L1210 murine leukemia cells, by administering intravenously the compound dose of 1.8 mg/kg on days 1,2; type: functional; settings: route intravenous; in short: as §1
Mus musculus [18] = assay: In vivo antitumor studies were carried out on mice bearing L1210 murine leukemia cells, by administering intravenously the compound dose of 1.8 mg/kg on days 1,5 and 9.; type: functional; settings: route intravenous; in short: as §1
Mus musculus [19] = assay: Net log cell kill is an estimate of the number of cells that are killed by the compound was calculated at dose of 2.7 mg/kg on days 1; type: functional; in short: as §3
Mus musculus [20] = assay: In vivo antitumor studies were carried out on mice bearing L1210 murine leukemia cells, by administering intravenously the compound dose of 6.0 mg/kg on days 1; type: functional; settings: route intravenous; in short: as §1
Mus musculus [21] = assay: Net log cell kill is an estimate of the number of cells that are killed by the compound was calculated at dose of 1.8 mg/kg on days 1,5,9; type: functional; in short: as §3
Mus musculus [22] = assay: Net log cell kill is an estimate of the number of cells that are killed by the compound was calculated at dose of 2.7 mg/kg on days 1,2; type: functional; in short: as §3
Mus musculus [23] = assay: Percent increase in life span was calculated by administering intravenously the compound dose of 2.7 mg/kg on days 1; type: functional; settings: route intravenous; in short: as §2
Mus musculus [24] = assay: Percent increase in life span was calculated by administering intravenously the compound dose of 4.0 mg/kg on days 1,5 and 9.; type: functional; settings: route intravenous; in short: as §2
Mus musculus [25] = assay: In vivo antitumor studies were carried out on mice bearing L1210 murine leukemia cells, by administering intravenously the compound dose of 4.0 mg/kg on days 1; type: functional; settings: route intravenous; in short: as §1
Mus musculus [26] = assay: Percent increase in life span was calculated by administering intravenously the compound dose of 2.7 mg/kg on days 1,2; type: functional; settings: route intravenous; in short: as §2
Mus musculus [27] = assay: Percent increase in life span was calculated by administering intravenously the compound dose of 1.8 mg/kg on days 1,5 and 9.; type: functional; settings: route intravenous; in short: as §2
Mus musculus [28] = assay: In vivo antitumor studies were carried out on mice bearing L1210 murine leukemia cells, by administering intravenously the compound dose of 1.8 mg/kg on days 1; type: functional; settings: route intravenous; in short: as §1
Mus musculus [29] = assay: Percent increase in life span was calculated by administering intravenously the compound dose of 1.8 mg/kg on days 1; type: functional; settings: route intravenous; in short: as §2
Mus musculus [30] = assay: In vivo antitumor studies were carried out on mice bearing L1210 murine leukemia cells, by administering intravenously the compound dose of 1.8 mg/kg on days 1,8; type: functional; settings: route intravenous; in short: as §1
Mus musculus [31] = assay: Percent increase in life span was calculated by administering intravenously the compound dose of 2.7 mg/kg on days 1,8; type: functional; settings: route intravenous; in short: as §2
Mus musculus [32] = assay: Net log cell kill is an estimate of the number of cells that are killed by the compound was calculated at dose of 1.8 mg/kg on days 1; type: functional; in short: as §3
Mus musculus [33] = assay: In vivo antitumor studies were carried out on mice bearing L1210 murine leukemia cells, by administering intravenously the compound dose of 2.7 mg/kg on days 1,2; type: functional; settings: route intravenous; in short: as §1
Mus musculus [34] = assay: In vivo antitumor studies were carried out on mice bearing L1210 murine leukemia cells, by administering intraperitoneally the compound dose of 10 mg/kg on days 1,5 and 9.; settings: route intraperitoneal
Mus musculus [35] = assay: Net log cell kill is an estimate of the number of cells that are killed by the compound was calculated at dose of 10 mg/kg on days 1,5,9; type: functional
Mus musculus [36] = assay: Percent increase in life span was calculated by administering intraperitoneally the compound dose of 10 mg/kg on days 1,5 and 9.; settings: ip

Compound: C(CCNCCCN1CC1)CNCCCN1CC1
- Mean survival (Mus musculus [1]): 18.8 days
- Mean survival (Mus musculus [2]): 11 days
- Mean survival (Mus musculus [3]): 15.2 days
- ILS at 1.8 mg/kg (Mus musculus [4]): 100%
- NLCK (Mus musculus [5]): 4
- Mean survival (Mus musculus [6]): 5.4 days
- ILS at 1.8 mg/kg (Mus musculus [7]): 86%
- ILS at 4 mg/kg (Mus musculus [8]): 157%
- NLCK (Mus musculus [9]): 4
- NLCK (Mus musculus [10]): 6
- ILS at 4 mg/kg (Mus musculus [11]): 57%
- NLCK (Mus musculus [12]): 2
- NLCK (Mus musculus [13]): 4
- ILS at 2.7 mg/kg (Mus musculus [14]): 171%
- Mean survival (Mus musculus [15]): 17.2 days
- Mean survival (Mus musculus [16]): 10.4 days
- Mean survival (Mus musculus [17]): 14.8 days
- Mean survival (Mus musculus [18]): 17.4 days
- NLCK (Mus musculus [19]): 3
- Mean survival (Mus musculus [20]): 6.8 days
- NLCK (Mus musculus [21]): 2
- NLCK (Mus musculus [22]): 6
- ILS at 2.7 mg/kg (Mus musculus [23]): 42%
- ILS at 4 mg/kg (Mus musculus [24]): 14%
- Life span (Mus musculus [25]): 11 days
- ILS at 2.7 mg/kg (Mus musculus [26]): 100%
- ILS at 1.8 mg/kg (Mus musculus [27]): 143%
- Mean survival (Mus musculus [28]): 10.8 days
- ILS at 1.8 mg/kg (Mus musculus [29]): 57%
- Mean survival (Mus musculus [30]): 12.6 days
- ILS at 2.7 mg/kg (Mus musculus [31]): 129%
- NLCK (Mus musculus [32]): 4
- Mean survival (Mus musculus [33]): 13.2 days

Compound: S=P(N1CC1)(N1CC1)N1CC1 [THIOTEPA]
- Mean survival (Mus musculus [34]): 15.3 days
- NLCK (Mus musculus [35]): 1
- ILS at 10 mg/kg (Mus musculus [36]): 114%
